Assay results as given in ChEMBL document CHEMBL1795341, “Efficient synthesis, structural characterization and anti-microbial activity of chiral aryl boronate esters of 1,2-O-isopropylidene-α-D-xylofuranose” (2011).
≈ marks a conversion by molar mass, not a printed value.

What was measured:
Format in all cases: functional
Diutina rugosa [1] = assay: Antifungal activity against Candida rugosa NCIM 3462 at 100 ug after 48 hrs by agar well diffusion method; conditions: NCIM 3462, 48 h, read-out: DIZ
Outline: (§1)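 Agar well diffusion on potato dextrose agar; 0.5 ml week-old culture spread over solidified plates, 6 mm wells bored. Compounds dissolved in DMSO at different concentrations and added to wells, with controls. Incubated 27 °C for 48 h; inhibition zone diameter measured in mm; three to four replicates per treatment.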

Aspergillus niger [2] = assay: Antifungal activity against Aspergillus niger MTCC 282 at 100 ug after 48 hrs by agar well diffusion method; conditions: MTCC 282, 48 h, read-out: DIZ; outline: as §1
Pseudomonas aeruginosa = assay: Antibacterial activity against Pseudomonas aeruginosa MTCC 741 by broth microdilution method
Klebsiella pneumoniae = assay: Antibacterial activity against Klebsiella pneumoniae MTCC 618 by broth microdilution method
Aspergillus niger [3] = assay: Antifungal activity against Aspergillus niger MTCC 282 at 150 ug after 48 hrs by agar well diffusion method; conditions: MTCC 282, 48 h, read-out: DIZ; outline: as §1
Diutina rugosa [4] = assay: Antifungal activity against Candida rugosa NCIM 3462 at 150 ug after 48 hrs by agar well diffusion method; conditions: NCIM 3462, 48 h, read-out: DIZ; outline: as §1
Bacillus subtilis = assay: Antibacterial activity against Bacillus subtilis MTCC 441 by broth microdilution method
Candida albicans [5] = assay: Antifungal activity against Candida albicans MTCC 227 at 150 ug after 48 hrs by agar well diffusion method; conditions: MTCC 227, 48 h, read-out: DIZ; outline: as §1
[6] = system: Staphylococcus epidermidis; assay: Antibacterial activity against Staphylococcus epidermidis MTCC 2639 by broth microdilution method
Saccharomyces cerevisiae [7] = assay: Antifungal activity against Saccharomyces cerevisiae MTCC 36 at 100 ug after 48 hrs by agar well diffusion method; conditions: MTCC 36, 48 h, read-out: DIZ; outline: as §1
Saccharomyces cerevisiae [8] = assay: Antifungal activity against Saccharomyces cerevisiae MTCC 36 at 150 ug after 48 hrs by agar well diffusion method; conditions: MTCC 36, 48 h, read-out: DIZ; outline: as §1
Staphylococcus aureus = assay: Antibacterial activity against Staphylococcus aureus MTCC 96 by broth microdilution method
Escherichia coli = assay: Antibacterial activity against Escherichia coli MTCC 443 by broth microdilution method
Candida albicans [9] = assay: Antifungal activity against Candida albicans MTCC 227 at 100 ug after 48 hrs by agar well diffusion method; conditions: MTCC 227, 48 h, read-out: DIZ; outline: as §1

| SMILES | zone of inhibition at 100 µg/disc (Diutina rugosa [1]) [mm] | zone of inhibition at 100 µg/disc (Aspergillus niger [2]) [mm] | MIC (Pseudomonas aeruginosa) [µg/mL] | MIC (Klebsiella pneumoniae) [µg/mL] | zone of inhibition at 150 µg/disc (Aspergillus niger [3]) [mm] | zone of inhibition at 150 µg/disc (Diutina rugosa [4]) [mm] | MIC (Bacillus subtilis) [µg/mL] | zone of inhibition at 150 µg/disc (Candida albicans [5]) [mm] | MIC [6] [µg/mL] | zone of inhibition at 100 µg/disc (Saccharomyces cerevisiae [7]) [mm] | zone of inhibition at 150 µg/disc (Saccharomyces cerevisiae [8]) [mm] | MIC (Staphylococcus aureus) [µg/mL] | MIC (Escherichia coli) [µg/mL] | zone of inhibition at 100 µg/disc (Candida albicans [9]) [mm] |
| --- | --- | --- | --- | --- | --- | --- | --- | --- | --- | --- | --- | --- | --- | --- |
| CC1(C)O[C@H]2O[C@@H]3COB(c4ccc(C=O)cc4)O[C@@H]3[C@H]2O1 | 13 | 6 | 37.5 (≈ 123 µM) | 4.68 (≈ 15.4 µM) | 8 | 17 | 18.8 (≈ 61.7 µM) | 14 | 18.8 (≈ 61.7 µM) | 14 | 19 | 9.38 (≈ 30.8 µM) | 4.68 (≈ 15.4 µM) | 12 |
| CC1(C)O[C@H]2O[C@@H]3COB(c4ccccc4)O[C@@H]3[C@H]2O1 | 0 | 8 | 37.5 (≈ 136 µM) | 75 (≈ 272 µM) | 12 | 0 | 37.5 (≈ 136 µM) | 6 | 18.8 (≈ 67.9 µM) | 0 | 0 | 75 (≈ 272 µM) | 18.8 (≈ 67.9 µM) | 0 |
| CC1(C)O[C@H]2O[C@@H]3COB(c4ccc(F)cc4)O[C@@H]3[C@H]2O1 | 11 | 0 | 75 (≈ 255 µM) | 37.5 (≈ 128 µM) | 6 | 14 | 75 (≈ 255 µM) | 8 | 75 (≈ 255 µM) | 7 | 10 | 18.8 (≈ 63.8 µM) | 37.5 (≈ 128 µM) | 6 |
| CN[C@@H]1[C@H](O[C@H]2[C@H](O[C@H]3[C@H](O)[C@@H](O)[C@H](N=C(N)N)[C@@H](O)[C@@H]3N=C(N)N)O[C@@H](C)[C@]2(O)C=O)O[C@@H](CO)[C@H](O)[C@H]1O [STREPTOMYCIN] | – | – | 1.56 (≈ 2.69 µM) | 3.12 (≈ 5.37 µM) | – | – | 6.25 (≈ 10.7 µM) | – | 3.12 (≈ 5.37 µM) | – | – | 6.25 (≈ 10.7 µM) | 6.25 (≈ 10.7 µM) | – |
| CC1(C)O[C@H]2O[C@@H]3COB(c4ccsc4)O[C@@H]3[C@H]2O1 | 14 | 12 | 18.8 (≈ 66.5 µM) | 75 (≈ 266 µM) | 16 | 20 | 75 (≈ 266 µM) | 7 | 18.8 (≈ 66.5 µM) | 10 | 14 | 37.5 (≈ 133 µM) | 4.68 (≈ 16.6 µM) | 0 |
| C[C@@H]1[C@H](O)[C@@H](C)/C=C/C=C/C=C/C=C/C=C/C=C/C=C/[C@H](O[C@@H]2O[C@H](C)[C@@H](O)[C@H](N)[C@@H]2O)C[C@@H]2O[C@](O)(C[C@@H](O)C[C@@H](O)[C@H](O)CC[C@@H](O)C[C@@H](O)CC(=O)O[C@H]1C)C[C@H](O)[C@H]2C(=O)O [AMPHOTERICIN B] | 21 | 25 | – | – | – | – | – | – | – | 22 | – | – | – | 23.5 |
| CC1(C)S[C@@H]2[C@H](NC(=O)Cc3ccccc3)C(=O)N2[C@H]1C(=O)O [PENICILLIN G] | – | – | 12.5 (≈ 37.4 µM) | 6.25 (≈ 18.7 µM) | – | – | 1.56 (≈ 4.67 µM) | – | 3.12 (≈ 9.35 µM) | – | – | 1.56 (≈ 4.67 µM) | 12.5 (≈ 37.4 µM) | – |
| Cc1ccc(B2OC[C@H]3O[C@@H]4OC(C)(C)O[C@@H]4[C@H]3O2)cc1 | 0 | 0 | 150 (≈ 517 µM) | 150 (≈ 517 µM) | 0 | 6 | 150 (≈ 517 µM) | 0 | 150 (≈ 517 µM) | 0 | 0 | 150 (≈ 517 µM) | 150 (≈ 517 µM) | 0 |
| CC1(C)O[C@H]2O[C@@H]3COB(c4cccs4)O[C@@H]3[C@H]2O1 | 9 | 9 | 75 (≈ 266 µM) | 150 (≈ 532 µM) | 11 | 13 | 75 (≈ 266 µM) | 6 | 37.5 (≈ 133 µM) | 12 | 17 | 150 (≈ 532 µM) | 150 (≈ 532 µM) | 0 |
| C=Cc1ccc(B2OC[C@H]3O[C@@H]4OC(C)(C)O[C@@H]4[C@H]3O2)cc1 | 0 | 9 | 37.5 (≈ 124 µM) | 150 (≈ 496 µM) | 14 | 0 | 75 (≈ 248 µM) | 9 | 75 (≈ 248 µM) | 6 | 8 | 75 (≈ 248 µM) | 150 (≈ 496 µM) | 6 |
| COc1ccc(B2OC[C@H]3O[C@@H]4OC(C)(C)O[C@@H]4[C@H]3O2)cc1 | 7 | 0 | 150 (≈ 490 µM) | 75 (≈ 245 µM) | 0 | 10 | 150 (≈ 490 µM) | 0 | 150 (≈ 490 µM) | 0 | 0 | 150 (≈ 490 µM) | 150 (≈ 490 µM) | 0 |
| CC1(C)O[C@H]2O[C@@H]3COB(c4ccc5ccccc5c4)O[C@@H]3[C@H]2O1 | 13 | 0 | 150 (≈ 460 µM) | 150 (≈ 460 µM) | 4 | 16 | 150 (≈ 460 µM) | 9 | 75 (≈ 230 µM) | 7 | 11 | 150 (≈ 460 µM) | 150 (≈ 460 µM) | 6 |
| CC1(C)O[C@H]2O[C@@H]3COB(c4cccc([N+](=O)[O-])c4)O[C@@H]3[C@H]2O1 | 16 | 14 | 18.8 (≈ 58.4 µM) | 4.68 (≈ 14.6 µM) | 18 | 20 | 2.34 (≈ 7.29 µM) | 18 | 9.38 (≈ 29.2 µM) | 11 | 16 | 4.68 (≈ 14.6 µM) | 9.38 (≈ 29.2 µM) | 13 |
